# Screening data as filed in PubChem.
# Sampled rows, rich in hits. Any-hit rate of the full collection: about 2.5%.
# TCR-CD3 inh: inhibitors of human TCR-CD3 interaction, primary screen, biochemical, fluorescence, TAMRA-labeled TCR probe. actives 0.37% (n = 360,000). inhibition, % at 9.4 µM. T-cell receptor (TCR); in the data active = inhibition above about 19%;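 note: recombinant mutant TCR 2C K166C tagged with TAMRA read by polarization; 0% = receptor in buffer alone and 100% = receptor with positive control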
# HTRA1 inhibitor: HTRA1 serine protease inhibitors, primary screen, biochemical, fluorescence polarization, HTS; Q92743; recombinant HTRA1, FP-rhodamine activity-based probe; inhibition, % at 5.96 µM; actives 0.5% (n = 340,000); AID 504803, 2011; in the data active = inhibition above about 36%;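 note: 0% = enzyme with DMSO and 100% = wells lacking enzyme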
# SIAE primary: human SIAE inhibitors, primary screen, biochemical, fluorescence polarization, FP-Rh probe, 1536-well HTS. Sialate O-acetylesterase (Homo sapiens), Q9HAT2. SIAE FP-Rh probe binding. inhibition, % at 9.66 µM. actives 0.69% (n = 370,000);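 active = inhibition above a cutoff: mean of compounds within the control limits plus 3 SD of those, cut at about 17% in these data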;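 note: 0% = plate median of compound wells and 100% = probe without SIAE protein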
# PRMT1 inh: PRMT1 methyltransferase inhibitors, primary screen, biochemical, fluorescence polarization | recombinant PRMT1, activity-based probe fluorescence polarization | inhibition, % at 2.79 µM | actives 1.3% (n = 370,000) | AID 652257, 2013;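 active = inhibition above about 21% made by adding two undisclosed values, limit read from the data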
# Target sequence (Q99873 whole entry, looked up): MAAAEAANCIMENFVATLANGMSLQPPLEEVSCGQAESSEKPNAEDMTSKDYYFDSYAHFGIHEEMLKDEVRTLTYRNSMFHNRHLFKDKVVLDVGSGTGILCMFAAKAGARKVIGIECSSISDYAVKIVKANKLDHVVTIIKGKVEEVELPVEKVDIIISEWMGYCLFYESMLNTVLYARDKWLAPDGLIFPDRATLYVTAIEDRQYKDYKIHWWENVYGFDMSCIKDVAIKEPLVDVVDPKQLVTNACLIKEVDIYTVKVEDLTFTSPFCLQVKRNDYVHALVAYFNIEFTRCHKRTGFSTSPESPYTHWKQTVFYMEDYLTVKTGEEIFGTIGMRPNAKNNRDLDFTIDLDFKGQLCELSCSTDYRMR
# ABHD4 inh: ABHD4 inhibitors, primary screen, biochemical, fluorescence polarization, mouse. (Lyso)-N-acylphosphatidylethanolamine lipase (Mus musculus), Q8VD66. purified mABHD4, FP-Rh probe fluorescence polarization. inhibition, % at 8.92 µM. actives 0.54% (n = 370,000). AID 720543, 2013;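 active = inhibition exceeding the mean over every tested compound plus 3 SD, cut at about 30% in these data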;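 note: 0% = plate median of compound wells and 100% = S159A mutant with DMSO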
#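 Assay system: mouse ABHD4 enzyme, wild type / Also added: fluorescent activity-based probe FP-Rh / Doses: single nominal dose of 8.92 µM, 0.89% DMSO final / Timing: 45 min compound pre-incubation plus 60 min probe step, 25 °C / Signal: FP readout, ex 525 nm / em 598 nm / Control set: S159A mutant/DMSO as 100%, compound-well median as 0%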
# mABHD4 conf: ABHD4 inhibitors, retest, confirmation, biochemical, fluorescence polarization, mouse; inhibition, % at 8.92 µM; purified mABHD4, FP-Rh probe fluorescence polarization; shares compounds with ABHD4 inh; actives 55% (n = 1,800); AID 720658, 2013;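 active = mean inhibition across replicates above the hit cutoff set in the primary screen, cut at about 30% in these data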;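 note: 0% = wild-type ABHD4 with DMSO and 100% = catalytically dead S159A mutant with DMSO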
# Starred values were filed as active, the others as inactive; . = no result shown; + = active, no number.
SMILES,TCR-CD3 inh,HTRA1 inhibitor,SIAE primary,PRMT1 inh,ABHD4 inh,mABHD4 conf
CCCCOc1cc(NCc2ccccc2)c2ncn(C(C)C)c2c1,8,17,11,0,37*,91*
O=C1CN(c2ccccc2F)C(=O)CN1c1ccccc1F,-1,4,2,-1,9,.
CN(C)CCCNC(=O)C[C@H]1C[C@H](C(=O)N2CCCCC2)[C@@]2(CCc3ccccc3)c3[nH]c4cc(-c5ccco5)ccc4c3CCN2C1=O,4,21,-1,-1,20,.
Cc1c(Cl)cccc1NC(=S)NC1CCN(Cc2ccccc2)CC1,7,-6,0,1,-4,.
O=C(Nc1ccccc1F)Nc1cccc2ccc(O)cc12,1,33,11,6,31*,43*
COc1cc(C2c3sc(=O)[nH]c3SC3C(=O)N(c4ccc(Br)cc4)C(=O)C32)ccc1O (stereo unspecified),5,0,-2,8,34*,15
O=C(C1CCCCC1)N1CCN(c2ccccc2F)CC1,5,-2,2,-2,45*,2
CCOC(=O)CN1C(=O)CSc2ccc(S(=O)(=O)N3CCCC3)cc21,0,6,-3,0,35*,-6
COc1ccc(NC2CC(=O)N(C(C)C)C2=O)cc1 (stereo unspecified),-3,11,2,2,5,.
COc1ccc(/C=C(\C#N)C(=O)NCCc2ccccc2)cc1OCc1ccccc1,7,-3,-25,1,-6,.
Cc1ccc(C=Nc2ccc(N(C)C)cc2)o1,8,52*,10,12,40*,34*
C/C(=N\Nc1nc2ccccc2s1)c1ccc(Br)s1,4,33,5,2,33*,6
Cc1ccc(C(=O)O)cc1NC(=S)NC(=O)C(c1ccccc1)c1ccccc1,2,-30,-8,-3,-14,.
Cc1csc(=O)n1CCC(=O)OCC(=O)Nc1cc([N+](=O)[O-])ccc1Cl,3,-8,0,4,56*,-9
O=C1/C(=C2\C(=O)N(Cc3ccc(F)cc3)c3ccccc32)SC(=S)N1CCS(=O)(=O)O,-8,-6,14,9,76*,100*
Oc1csc(Cc2nc(-c3ccc(-c4ccccc4)cc3)cs2)n1,2,2,4,1,33*,-8
COc1cccc(C=NN(C)c2c([N+](=O)[O-])cc(C(F)(F)F)cc2[N+](=O)[O-])c1O,2,.,9,0,45*,49*
Cc1ccc(-n2ncc3c(=O)n(CC(=O)N(C(C)C)C(C)C)cnc32)cc1,-3,2,4,-2,-4,.
CC(C)c1ccc(C(=O)Nc2cc(Cl)ccc2C(=O)O)cc1,.,.,-27,0,-29,.
Oc1ccc(Cl)cc1C1=Nc2ccccc2N=C(c2ccco2)C1,-3,-1,3,0,11,.
COc1ccc(NS(=O)(=O)c2cc(N)ccc2N2CCCC2)cc1,-5,11,16,7,39*,32*
COC(=O)[C@@]12CCCCC3=C1N(CCC3)C(=O)[C@H]2CC(=O)N1CCN(C(=O)c2ccco2)CC1,.,.,-7,7,1,.
Cc1ccnc(Nc2nc(-c3ccc(O)cc3)cs2)c1,-5,16,7,2,8,.
CCn1nc(C)c(CNCc2cn[nH]c2-c2cc3ccccc3o2)c1C,-2,-3,2,4,-2,.
CNC[C@@H](Cc1ccccc1)NC[C@@H](CC1CCCCC1)NCCCc1ccccc1,8,4,5,1,38*,46*
SMILES,TCR-CD3 inh,HTRA1 inhibitor,SIAE primary,PRMT1 inh,ABHD4 inh,mABHD4 conf
NC(=S)NN=Cc1cc(-c2cccc(N)c2)ccn1,0,26,0,6,44*,58*
COC(=O)c1cnn(-c2ccc(Cl)cc2)c1/C=N/NC(N)=S,-3,0,0,3,-2,.
CC(=O)N1N=C(c2cccc(O)c2)CC1c1cccs1 (stereo unspecified),6,0,2,-2,36*,-4
Cc1c(C(=O)O)cccc1-n1c(C)cc(/C=N/Nc2ccc([N+](=O)[O-])cn2)c1C,-4,14,7,11,30*,48*
O=C(CNc1cccc2ccccc12)N/N=C/c1ccc(C(=O)O)cc1,-1,4,9,3,30*,21
COc1ccc(/C=N/Nc2snc(SC)c2C#N)cc1OC,1,2,-4,7,35*,34*
CCOC(=O)[C@@]12CCCC=C1N(CCc1ccc(Cl)cc1)C(=O)[C@H]2CC(=O)NCc1cccc(C(F)(F)F)c1,.,.,-3,0,-8,.
CCN1CCSc2ccc(C(=O)NCc3cccc(F)c3)cc21,3,2,7,13,0,.
COc1cc(/C=C/C(=O)O)cc(S(=O)(=O)Nc2cc(Cl)c(Cl)cc2Cl)c1OC,6,-11,2,2,32*,35*
CC(C)C[C@@H]1CN=C(N)N1C[C@@H]1CCCN1C[C@@H](C(C)C)N1C[C@@H](Cc2ccccc2)N(CCc2ccc(Cl)c(Cl)c2)C1=N,4,1,6,0,34*,22
CSc1ccccc1NC(=O)CSCc1nc2sc(C)c(C)c2c(=O)[nH]1,-7,-7,-2,7,1,.
C/C(=N\NC(=O)c1ccccc1)c1ccc(N2CCOCC2)cc1,8,0,10,0,71*,-13
Cc1ccnc2nc(C(=O)OCC(=O)c3c[nH]c4ccccc34)nn12,5,-2,-4,-3,3,.
CN(C)c1ccc(O)c2c1CC1CC3C(N(C)C)C(=O)C(C(N)=O)=C(O)[C@@]3(O)C(=O)C1=C2O (stereo partly specified),1,15,9,16,60*,26
CCCCOCCCNC(=O)C[C@H]1C(=O)N(CCCOC)C2=CCCCC[C@]21C(=O)OC,.,.,5,0,-3,.
O=C(O)CC1Cc2ccccc2C1C(=O)O (stereo unspecified),2,-1,-3,0,-3,.
COc1ccccc1/C=C/C=N/NC(=O)c1cccs1,3,-11,6,-3,-12,.
CCN(CC)c1ccc(C=NNC(=O)Cc2cc(=O)[nH][nH]2)c(O)c1,.,.,12,1,33*,22
Nc1ccn([C@@H]2O[C@H](C(=O)N[C@H](Cc3ccccc3)C(=O)NCc3cccc4c3OCO4)[C@@H](O)[C@H]2O)c(=O)n1,2,.,7,-1,-1,.
CNCc1ccccc1Sc1cc(O)ccc1O,3,36,17,58*,50*,63*
CC1Oc2ccccc2C=C1/C=N/Nc1ccc(C(=O)O)cc1 (stereo unspecified),-6,-2,2,10,32*,31*
